Measurements as given in ChEMBL document CHEMBL1139887, “Glycosides from the stem bark of Fraxinus sieboldiana” (J Nat Prod, 2007).

How the values were obtained:
[1] = Cytotoxicity against human Bel7402 cells; type: cell-based; conditions: Bel-7402
[2] = tested on: HCT-8; assay: Cytotoxicity against human HCT8 cells; type: cell-based
[3] = Cytotoxicity against human BGC823 cells; type: cell-based; conditions: BGC-823
[4] = tested on: A2780; assay: Cytotoxicity against human A2780 cells; type: cell-based
[5] = tested on: Liver microsomes; assay: Antioxidant activity in rat liver microsomes assessed as inhibition of ferrous-cystine-induced lipid peroxidation after 15 mins; type: functional, Microsome
Summary of the method: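 Microsomes from rat liver suspended in 100 mM Tris-HCl pH 7.4. Then 50 µM FeSO4 added and a further 15 min at 37 °C. Stopped with 20% TCA and spun. Supernatant heated with 0.67% TBA 10 min, read at 532 nm. Tested over several concentrations.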

[6] = tested on: A549; assay: Cytotoxicity against human A549 cells; type: cell-based
[7] = tested on: Peritoneal macrophage cell; assay: Inhibition of LPS-induced TNFalpha secretion in C57BL/6J mouse peritoneal macrophages at 10 uM after 24 hrs; type: functional
Summary of the method: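 Macrophages from male C57BL6J mice, harvested 4 days after i.p. thioglycollate. Cells adhered 2 h, then 24 h at 37 °C with compound (10^-5 M final), LPS 1 µg/mL and 5% FCS. Supernatant put on L929 cells with actinomycin D 0.5 µg/mL for 20 h, then MTT 4 h, A570. Triplicate wells. Inhibition = (L−S)/(L−B)×100. Indomethacin reference.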

[8] = tested on: Peritoneal macrophage cell; assay: Inhibition of LPS-induced TNFalpha secretion in C57BL/6J mouse peritoneal macrophages after 24 hrs; type: functional, cell-based

Row | Compound | IC50 [1] [µM] | IC50 [2] [µM] | IC50 [3] [µM] | IC50 [4] [µM] | IC50 [5] [µM] | IC50 [6] [µM] | inhibition at 10 µM [7] [%] | IC50 [8] [µM]
1 | COc1cc(O[C@@H]2O[C@H](CO)[C@@H](O)[C@H](O)[C@H]2O)ccc1O[C@@H]1O[C@H](CO)[C@@H](O)[C@H](O)[C@H]1O | > 5 | > 5 | > 5 | > 5 | > 10 | > 5 | 16.3 | –
2 | COc1cc([C@@H](O)[C@H](O)CO)cc(OC)c1O[C@@H]1O[C@H](CO)[C@@H](O)[C@H](O)[C@H]1O | > 5 | > 5 | > 5 | > 5 | > 10 | > 5 | 27.5 | –
3 | COc1cc(CCO[C@@H]2O[C@H](CO[C@@H]3OC[C@](O)(CO)[C@H]3O)[C@@H](O)[C@H](O)[C@H]2O)ccc1O | > 5 | > 5 | > 5 | > 5 | > 10 | > 5 | 44.3 | 1.6
4 | COc1cc([C@H](O)[C@@H](O)CO)cc(OC)c1O[C@@H]1O[C@H](CO)[C@@H](O)[C@H](O)[C@H]1O | > 5 | > 5 | > 5 | > 5 | > 10 | > 5 | 28.2 | –
5 | COc1cc(O[C@@H]2O[C@H](CO)[C@@H](O)[C@H](O)[C@H]2O)cc(OC)c1O[C@@H]1O[C@H](CO)[C@@H](O)[C@H](O)[C@H]1O | > 5 | > 5 | > 5 | > 5 | > 10 | > 5 | 25.2 | –
6 | COc1cc([C@@H](O)[C@@H](O)CO)cc(OC)c1O[C@@H]1O[C@H](CO)[C@@H](O)[C@H](O)[C@H]1O | > 5 | > 5 | > 5 | > 5 | > 10 | > 5 | 26.6 | –
7 | OC[C@@]1(O)CO[C@@H](OC[C@H]2O[C@@H](OCCc3ccc(O)c(O)c3)[C@H](O)[C@@H](O)[C@@H]2O)[C@@H]1O | > 5 | > 5 | > 5 | > 5 | 0.9 | > 5 | 28.8 | –
8 | COc1cc(C(=O)OC[C@H]2O[C@@H](Oc3cc4ccc(=O)oc4cc3O)[C@H](O)[C@@H](O)[C@@H]2O)ccc1O[C@@H]1O[C@H](CO)[C@@H](O)[C@H](O)[C@H]1O | > 5 | > 5 | > 5 | > 5 | > 10 | > 5 | 30.8 | –
9 | CC1=C[C@@H](C2=C(C)CC[C@H](O[C@@H]3O[C@H](CO)[C@@H](O)[C@H](O)[C@H]3O)C2(C)C)[C@@H](/C=C(/C)C(=O)O)OC1 [FRAXINUACIDOSIDE] | > 5 | > 5 | > 5 | > 5 | > 10 | > 5 | – | –
10 | COc1ccc2c(c1)c(CC(=O)O)c(C)n2C(=O)c1ccc(Cl)cc1 [INDOMETHACIN] | – | – | – | – | – | – | 33.2 | –
11 | O=C(/C=C/c1ccc(O)c(O)c1)OC[C@H]1O[C@H]2OC[C@H](c3ccc(O)c(O)c3)O[C@@H]2[C@@H](O)[C@@H]1O [PLANTASIOSIDE] | – | 3.4 | – | – | – | – | – | –
